HIV Env fusion: blocks HIV Env-driven cell-cell fusion; HeLa-JRFL Env/CEM21 cell fusion, luciferase; inhibition, % at 12.3 µM; 1.1% of 360,000 active;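 active = mean replicate inhibition score of at least 50 and every replicate individually at or above 50; inconclusive = only one of the two criteria met; inactive = mean below 50 and not all replicates reaching 50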
SR-BI DiI-HDL act: enhances SR-BI lipid uptake from DiI-HDL; CHO ldlA[mSR-BI] cells, DiI-HDL uptake fluorescence, 3 h; 100 = double the neutral-control signal; activation, % at 12.5 µM; 0.096% of 320,000 active;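 active = mean replicate activation of at least 60% and every replicate at or above 60%; inconclusive = mean or all-replicate condition met, but not both; inactive = mean below 60% and not all replicates reaching 60%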
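Material – SR-BI-overexpressing, LDLR-lacking CHO cells · Medium – BSA-supplemented, HEPES-buffered Ham's F12, pH 7.4 · Doses – single concentration · Times – compound with DiI-HDL co-incubation, 3 h at 37 °C · Measured by – bottom-read fluorescence, 550/595 nm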
Rtt109 Vps75: blocks Candida albicans Rtt109/Vps75 acetyltransferase activity. Q5AAJ8. purified Rtt109/Vps75, ThioGlo CoA-SH fluorescence, 4 h. inhibition, % at 34.9 µM. 0.16% of 330,000 active. AID 540336;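 active = inhibition of at least 50% in every replicate; inconclusive = best replicate reaches 50% inhibition but some replicates fall short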
SR-BI DiI inh: blocks mouse SR-BI lipid uptake from DiI-HDL; AID 488896; Q61009; 0.96% of 320,000 active; inhibition, % at 12.5 µM; ldlA[mSR-BI] CHO cells, DiI-HDL uptake fluorescence, 3 h;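 active = mean replicate inhibition of at least 70% and a set share of replicates each scoring 70 or more; inconclusive = meets just one of the two criteria; inactive = fails both criteria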
Target sequence (Q61009 whole entry, looked up): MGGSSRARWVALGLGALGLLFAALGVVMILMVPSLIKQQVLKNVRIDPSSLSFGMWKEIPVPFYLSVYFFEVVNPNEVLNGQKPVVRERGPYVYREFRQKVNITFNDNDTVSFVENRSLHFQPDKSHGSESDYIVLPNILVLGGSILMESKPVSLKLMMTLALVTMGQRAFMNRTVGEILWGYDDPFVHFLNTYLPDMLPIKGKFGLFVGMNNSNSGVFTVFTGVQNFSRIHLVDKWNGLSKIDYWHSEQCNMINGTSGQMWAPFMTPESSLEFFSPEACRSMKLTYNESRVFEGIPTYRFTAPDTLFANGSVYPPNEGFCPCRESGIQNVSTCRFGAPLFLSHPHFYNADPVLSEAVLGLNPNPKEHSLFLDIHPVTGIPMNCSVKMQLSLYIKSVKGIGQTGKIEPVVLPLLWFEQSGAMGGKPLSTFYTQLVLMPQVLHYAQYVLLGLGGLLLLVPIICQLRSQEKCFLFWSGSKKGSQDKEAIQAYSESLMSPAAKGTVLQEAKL
N-glyco inh: blocks N-linked glycosylation in D54 reporter cells. D54 ERlucT glycosylation luciferase reporter, 24 h; percent of 100 nM tunicamycin response. reporter increase, % at 12.5 µM. 0.23% of 360,000 active;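 active = mean luciferase reporter signal, scaled so untreated is 0 and the glycosylation-blocking control 100, at or above a set limit in every replicate; inconclusive = mean reaches the limit but not every replicate does; inactive = mean below the limit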;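 note: luciferase carries N-glycosylation sites so blocking glycosylation raises the light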
PglD inh: blocks C. jejuni PglD acetyltransferase activity | purified PglD enzyme, DTNB colorimetric CoA detection | inhibition, % at 12.5 µM | 0.098% of 360,000 active | AID 602405; in the data active = inhibition above about 16%, passing the limit was not always enough; inconclusive = no clear call, values can overlap the other calls
Hits are given with their value; [ ] = remark or other dose. An excerpt weighted towards active compounds, which were near 1.9% of everything screened.

Results for O=C(NCc1ccco1)c1ccc(Cn2c(=O)c3ccccc3n(Cc3cccc(F)c3)c2=O)cc1 ?
HIV Env fusion: 84.7; SR-BI DiI-HDL act: inactive; Rtt109 Vps75: inactive; SR-BI DiI inh: inactive; N-glyco inh: inactive; PglD inh: inactive

How did Cc1ccccc1S(=O)(=O)N1C[C@@H]2[C@H](c3ccccc31)[C@@H](CO)N2C(=O)CC1CC1 do in these assays?
PglD inh: inactive

How did CNc1nc(NCCOc2ccccc2Cl)c2sccc2n1 do in these assays?
HIV Env fusion: inactive; N-glyco inh: inactive; PglD inh: inactive

What do the screens show for `CC1(C)C2CCC1(C)C(OCCNCCOC(=O)Nc1ccccc1)C2` (stereo not given)?
HIV Env fusion: 69; SR-BI DiI-HDL act: inactive; Rtt109 Vps75: inactive; SR-BI DiI inh: inactive; N-glyco inh: inactive; PglD inh: inactive

How did O=C(C[C@H]1C=C[C@H](NC(=O)C2CCC2)[C@@H](CO)O1)NC1CCC1 do in these assays?
HIV Env fusion: inactive; PglD inh: inactive

What do the screens show for `COc1ccccc1NC(=O)CSC(N)=O`?
SR-BI DiI-HDL act: inactive; Rtt109 Vps75: 135; SR-BI DiI inh: inactive; N-glyco inh: inactive

How did CCN1/C(=C/C=C/C=C/C=C/c2sc3ccccc3[n+]2CC)Sc2ccccc21 do in these assays?
HIV Env fusion: inactive; SR-BI DiI-HDL act: inactive; Rtt109 Vps75: inactive; SR-BI DiI inh: inactive; N-glyco inh: inactive; PglD inh: inactive

What do the screens show for `COc1ccccc1C(=O)NNC(=O)c1ccc(C)cc1`?
HIV Env fusion: inactive; SR-BI DiI-HDL act: inactive; Rtt109 Vps75: inactive; SR-BI DiI inh: inactive; N-glyco inh: inactive; PglD inh: inactive

What do the screens show for `Cc1noc(C)c1NC(=O)N(C)C[C@@H]1Oc2ccc(NC(=O)Cc3cn(C)c4ccccc34)cc2C(=O)N([C@H](C)CO)C[C@H]1C`?
PglD inh: inactive

How did COc1ccccc1CNC(=O)C[C@@H]1C=C[C@H](NC(=O)CN(C)C)[C@H](CO)O1 do in these assays?
PglD inh: inactive

What do the screens show for `COc1cc(Cl)cc(/C=C/c2ccc3ccccc3n2)c1OC(C)=O`?
HIV Env fusion: inactive; SR-BI DiI-HDL act: inactive; Rtt109 Vps75: inactive; SR-BI DiI inh: 80; N-glyco inh: inactive; PglD inh: inactive

Results for CC1=NN(C(=O)c2ccccc2)C(O)(c2ccc(Br)cc2)C1 (stereo not given) ?
HIV Env fusion: 79.7; SR-BI DiI-HDL act: inactive; Rtt109 Vps75: inactive; SR-BI DiI inh: 94.3; N-glyco inh: inactive

How did Oc1ccc(CN2CCc3ccccc3C2)c2cccnc12 do in these assays?
HIV Env fusion: 61.5; SR-BI DiI-HDL act: inactive; Rtt109 Vps75: inactive; SR-BI DiI inh: inactive; N-glyco inh: inactive; PglD inh: inactive

What do the screens show for `O=C(C[C@H]1CC[C@H]2[C@@H](COC[C@@H](O)CN2C(=O)c2ccccc2F)O1)NCc1ccc(-c2ccccc2)cc1`?
PglD inh: inactive

What do the screens show for `Cc1ccc2cc(C#N)c(NCCNC(=O)C3CC3)nc2c1C`?
HIV Env fusion: 113.2; SR-BI DiI-HDL act: inactive; Rtt109 Vps75: inactive; SR-BI DiI inh: inactive; N-glyco inh: inactive; PglD inh: inactive

What do the screens show for `CNC(=O)COC(=O)/C=C/c1cn(-c2ccccc2)nc1-c1ccc2c(c1)OCCO2`?
HIV Env fusion: inactive; SR-BI DiI-HDL act: inactive; Rtt109 Vps75: inactive; SR-BI DiI inh: inactive; N-glyco inh: inactive

Results for C[C@H](NC(=O)C[C@@H]1C[C@@H]2c3cc(NC(=O)Nc4ccc(C(F)(F)F)cc4)ccc3O[C@@H]2[C@@H](CO)O1)c1ccccc1 ?
HIV Env fusion: 81[16.7 µM]; PglD inh: inactive

What do the screens show for `O=C(N/N=C/c1cc(Cl)ccc1O)c1ccncc1`?
HIV Env fusion: inactive; SR-BI DiI-HDL act: inactive; Rtt109 Vps75: inactive; SR-BI DiI inh: 115.4; N-glyco inh: inactive; PglD inh: inactive

What do the screens show for `N#C[C@H]1[C@H](c2ccccc2)[C@H](CO)N1S(=O)(=O)c1ccc(-c2ccccc2)cc1`?
HIV Env fusion: inactive; PglD inh: inactive

Screening results from PubChem.
